Assay [1] relates to A549. Put plainly: Antitumor activity against A549 non small cell carcinoma at dose range of 3.12-12.5 mg/kg on day 14, 21, 28; activity expressed as maximum tolerated dose. Format: functional, Homo sapiens. The method, boiled down: (§1)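 A549 human lung tumour cells were implanted orthotopically, 10⁶ cells through the chest wall into the left pleural space of anaesthetised BALB/C nude mice. Once tumours were established, drug was given iv on days 14, 21 and 28 after tumour cell injection. The endpoint was life span, expressed as T/C (%) = median survival time of treated/control × 100. MTD was the dose causing no toxic death and/or no weight loss >20%.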

In assay [2] the target is DNA topoisomerase II (Homo sapiens) (UniProt P11388+Q02880). Put plainly: Inhibition of human DNA Topoisomerase II mediated DNA cleavage through the stabilization of transient DAN/topoisomerase II cleavage complex. Format: protein assay. The gist of the method:
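Supercoiled pBS DNA (0.1 μg) preincubated 15 min at 30 °C with drug at 50 μM in 50 mM Tris-HCl pH 7.5, 1 mM ATP, 120 mM KCl, 10 mM MgCl2, 0.5 mM DTT, 0.1 mM EDTA, BSA. Two units human topo II added, 30 min at 30 °C. SDS/proteinase K digestion 30 min at 55 °C. 1% agarose gel with ethidium bromide; linear DNA percentage read, mean of three independent experiments.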

Assay [3] concerns L1210. Put plainly: Percent of L1210 cells in the G2+M phase of the cell cycle at a compound concentration of 0.25 uM. Format: functional, Mus musculus. The method, boiled down:
(§2)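 L1210 cells (2.5 × 10⁵ cells/mL) were incubated for 21 h with compound at the stated concentration. Flow cytometry was run on 10⁴ cells per sample, and the percentage of cells in G2+M was recorded.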

Assay [4] has as its system L1210. Put plainly: Inhibitory concentration required to reduce 50 percent L1210 cell growth. Format: functional, cell-based. Conditions: Mus musculus. The method, boiled down:
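L1210 cells were grown in RPMI 1640 with 10% fetal calf serum, 2 mM glutamine, antibiotics and 10 mM HEPES (pH 7.4). Cells were exposed to compound for 48 h. MTT was then added for 4 h at 37 °C, and formazan was dissolved in DMSO and read at 540 nm. IC50 is the concentration reducing OD by 50%, from linear regression on the linear part of the curve. Triplicate.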

In assay [5] the test system is P388. Put plainly: Evaluated for long-term survivors scored at day 60; 0/6. Format: functional, Mus musculus.
Assay [6] deals with P388. Put plainly: Antitumor activity against P388 leukemia at dose range of 1.56-25 mg/kg on day 1, activity expressed as maximum tolerated dose. Format: functional, Mus musculus.
The subject of assay [7] is P388. Put plainly: Median survival time of treated animals/median survival time of control animals. Format: functional, Mus musculus.
For assay [8], the system named is L1210. Put plainly: Percent of L1210 cells in the G2+M phase of the cell cycle at a compound concentration of 0.5 uM. Format: functional, Mus musculus. The gist of the method:
as §2

For assay [9], the system named is L1210. Put plainly: Percent of L1210 cells in the G2+M phase of the cell cycle at a compound concentration of 10 uM. Format: functional, Mus musculus. The gist of the method: as §2
In assay [10] the test system is L1210. Put plainly: Percent of L1210 cells in the G2+M phase of the cell cycle at a compound concentration of 5 uM; Toxic at 10 uM. Format: functional, Mus musculus. The gist of the method:
as §2

In assay [11] the test system is L1210. Put plainly: Percent of L1210 cells in the G2+M phase of the cell cycle at a compound concentration of 2.5 uM. Format: functional, Mus musculus. The method, boiled down:
as §2

In assay [12] the test system is P388. Put plainly: Antitumor activity against P388 leukemia at dose range of 3.12-50 mg/kg on day 1, activity expressed as maximum tolerated dose. Format: functional, Mus musculus.
Assay [13] deals with A549. Put plainly: Antitumor activity against A549 non small cell carcinoma at dose range of 1.56-6.25 mg/kg on day 14, 21, 28; activity expressed as maximum tolerated dose. Format: functional, Homo sapiens. The method, boiled down: as §1
Assay [14] relates to L1210. Put plainly: Percent of L1210 cells in the G2+M phase of the cell cycle at a compound concentration of 0.1 uM. Format: functional, Mus musculus. The method, boiled down:
as §2

Assay [15] in a line: Median survival time of treated animals/median survival time of control animals; ranges from 126-159. Format: functional. The method, boiled down: as §1
Assay [16] concerns A549. Put plainly: Antitumor activity against A549 non small cell carcinoma at dose range of 25-100 mg/kg on day 14, 21, 28; activity expressed as maximum tolerated dose. Format: functional, Homo sapiens. The method, boiled down:
as §1

Assay [17] concerns P388. Put plainly: Antitumor activity against P388 leukemia at dose range of 12.5-200 mg/kg on day 1, activity expressed as maximum tolerated dose. Format: functional, Mus musculus.

Several values for one entry are separate records, joined by “and”; a condition that tells them apart may be missing. Equal values may be shown once.

The term IC50 denotes the concentration that gives 50% inhibition. Read a low IC50 as inhibition by little substance. The term T/C denotes the ratio of treated to control.

Take `CCN(CC)S(=O)(=O)N[C@@H]1c2cc3c(cc2[C@@H](c2cc(OC)c(O)c(OC)c2)[C@H]2C(=O)OC[C@@H]21)OCO3`: the MTD with A549 [1] was 6.25; with P388 [6] it was 25. The compound further had an Activity in assay [2] of 24. Also, the Effect in the assay on L1210 [3] was found to be 86%. The same compound had an IC50 in the assay with L1210 [4] of 83 nM. The same compound yielded an LTS in the assay on P388 [5] of 0. The T/C in the assay on P388 [7] was 106% and 120%.
Turning to `COc1cc([C@@H]2c3cc4c(cc3[C@@H](NS(C)(=O)=O)[C@H]3COC(=O)[C@H]23)OCO4)cc(OC)c1O`, the Activity in [2] stood at 50. The midpoint of inhibition with L1210 [4], the IC50, lay at 70 nM. The same compound showed an Effect in the assay on L1210 [8] of 77%.
In turn, `COc1cc([C@@H]2c3cc4c(cc3[C@@H](NS(=O)(=O)c3sc(NC(C)=O)nc3C)[C@H]3COC(=O)[C@H]23)OCO4)cc(OC)c1O` came in with an Activity in [2] of 7. Besides, the Effect in the assay with L1210 [9] worked out at 68%. Moreover, the concentration for half-maximal inhibition (IC50) in the assay with L1210 [4] is 3600 nM.
For the compound `COc1cc([C@@H]2c3cc4c(cc3[C@@H](NS(=O)(=O)c3c(F)c(F)c(F)c(F)c3F)[C@H]3COC(=O)[C@H]23)OCO4)cc(OC)c1O`, the Activity in [2] turned out to be 0. The compound also displayed an Effect in the assay on L1210 [10] of 52%. Moreover, in the assay on L1210 [4], the IC50 came to 1000 nM.
In turn, `COc1cc([C@@H]2c3cc4c(cc3[C@@H](NS(=O)(=O)CCCN=[N+]=[N-])[C@H]3COC(=O)[C@H]23)OCO4)cc(OC)c1O` yielded an Activity in assay [2] of 32. The IC50 in the assay with L1210 [4] turned out to be 35 nM.
With `COc1cc([C@@H]2c3cc4c(cc3[C@@H](NS(=O)(=O)c3ccc(S(C)(=O)=O)cc3)[C@H]3COC(=O)[C@H]23)OCO4)cc(OC)c1O`, the Activity in assay [2] worked out at 10. This compound also returned an Effect in the assay on L1210 [11] of 75%. This compound returned a 50% inhibitory concentration (IC50) in the assay with L1210 [4] of 550 nM.
In turn, `COc1cc([C@@H]2c3cc4c(cc3[C@@H](NS(=O)(=O)c3cccs3)[C@H]3COC(=O)[C@H]23)OCO4)cc(OC)c1O` showed an Activity in assay [2] of 9. Further, it took 170 nM to reach half-maximal inhibition in the assay on L1210 [4] (IC50). In the assay on P388 [5], this compound showed an LTS of 0. Also, the MTD in the assay with P388 [12] was 12.5. Also, the T/C with P388 [7] is listed as 102%. In addition, the Effect with L1210 [8] is listed as 71%.
Consider `COc1cc([C@@H]2c3cc4c(cc3[C@@H](NS(=O)(=O)N3CCN(C)CC3)[C@H]3COC(=O)[C@H]23)OCO4)cc(OC)c1O`, for which the MTD with A549 [13] stood at 6.25; in the assay on P388 [6] it was 12.5. For the same compound, the Activity in [2] amounted to 45. In addition, the IC50 in the assay with L1210 [4] was 48 nM. In the assay with L1210 [14], this compound returned an Effect of 84%. In the assay with P388 [5], this compound came in with an LTS of 0. The figures for the T/C (in the assay on P388 [7]; in [15]) were 229% and 159%, respectively.
On to `CCCCN(CCCC)S(=O)(=O)N[C@@H]1c2cc3c(cc2[C@@H](c2cc(OC)c(O)c(OC)c2)[C@H]2C(=O)OC[C@@H]21)OCO3`, for which the Activity in assay [2] is 0. Further, the Effect with L1210 [11] amounted to 60%. Half-maximal inhibition in the assay on L1210 [4] (IC50) was put at 510 nM.
For `COc1cc([C@@H]2c3cc4c(cc3[C@@H](NS(=O)(=O)N3CCOCC3)[C@H]3COC(=O)[C@H]23)OCO4)cc(OC)c1O`, the figures for the MTD in the assay on A549 [16] and with P388 [17] were 50 and 200, respectively. The same compound yielded an Activity in [2] of 31. Also, in the assay on L1210 [3], the Effect was 76%. The IC50 with L1210 [4] is 100 nM. In the assay on P388 [5], this compound returned an LTS of 0. Moreover, in the assay on P388 [7], the T/C is 235% and 155%.
With `COc1cc([C@@H]2c3cc4c(cc3[C@@H](N)[C@H]3COC(=O)[C@H]23)OCO4)cc(OC)c1O`, the Activity in assay [2] turned out to be 0. Further, the Effect in the assay with L1210 [11] amounted to 57%. Further, the concentration for half-maximal inhibition (IC50) with L1210 [4] was determined as 630 nM.

The record behind these values is ChEMBL document CHEMBL1149329, “Synthesis and biological activity of sulfonamide derivatives of epipodophyllotoxin” (J Med Chem, 2004).
